ChEMBL document CHEMBL3351356, “Development of a novel class of mitochondrial ubiquinol-cytochrome c reductase binding protein (UQCRB) modulators as promising antiangiogenic leads” (J Med Chem, 2014)
In brackets after ≈: the same amount, converted by molar mass. Each block holds one compound with its values, some of them ahead of it. Activity calls are given as the source filed them. No cut-off for these calls is given here.

Experiments:
[1] = Thermodynamic solubility in PBS by HPLC; assay type: physicochemical; conditions: read-out: Therm_solubility
[2] = Thermodynamic solubility in H2O by HPLC; assay type: physicochemical; conditions: water; read-out: Therm_solubility
[3] = biological target: T1, Cytochrome b-c1 complex subunit 7 (Homo sapiens, UniProt P14927); experiment: Modulation of UQCRB in human HepG2 cells assessed as inhibition of HIF-1alpha for 4 hrs under 1%O2 by Western blot analysis; assay type: cell-based
T1 sequence (P14927 whole entry): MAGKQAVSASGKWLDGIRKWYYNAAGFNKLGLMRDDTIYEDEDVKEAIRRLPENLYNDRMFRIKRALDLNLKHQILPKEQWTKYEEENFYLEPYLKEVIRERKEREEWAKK
Outline: (§1)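 HepG2 cells pretreated with compound for 30 min, then exposed to 1% O₂ for 4 h. HIF-1α and tubulin measured by Western blot and quantified by densitometry.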

Mus musculus = experiment: Toxicity in human U87MG cells implanted into Balb C mouse assessed as body weight loss at 20 mg/kg, ip every other day measured on day 18; assay type: organism-based, U-87MG ATCC; design: dose 20 mg/kg, route intraperitoneal; conditions: in vivo
Outline: (§2)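 Female athymic Balb C nu/nu mice, 4 weeks old, implanted subcutaneously in the dorsal flank with 5 × 10⁶ U87MG cells in PBS/Matrigel (1:1). At palpable tumors (50−100 mm³), randomized into two groups (n = 8). Dosed intraperitoneally with vehicle or 20 mg/kg every other day. Tumor volume and body weight followed over 17 days.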

[4] = Antitumor activity against human U87MG cells assessed as inhibition of cell growth after 72 hrs by MTT assay; assay type: functional, cell-based, U-87MG ATCC; conditions: U-87 MG
Chorioallantoic membrane [5] = experiment: Antiangiogenic activity in chicken chorioallantoic membrane assessed as inhibition of blood vessel formation (reference value: 23%); assay type: functional, cell membranes; conditions: Gallus gallus, dose or concentration not given here
Outline: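 Fertilized chick eggs held at 37 °C in a humidified incubator; about 2 mL albumin withdrawn on day 3. Compound-loaded Thermanox coverslips placed on the CAM of 4.5-day embryos; retinoic acid served as positive control. Result given as percent positive eggs of eggs tested.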

[6] = biological target: T2, Cytochrome b-c1 complex subunit 7 (Homo sapiens) (UniProt P14927); experiment: Modulation of UQCRB in human HepG2 cells assessed as inhibition of HIF-1alpha accumulation at 1 to 10 uM for 4 hrs under 1%O2 by Western blot analysis; assay type: cell-based; outline: as §1
T2 sequence (whole entry): T1 sequence (P14927 whole entry)

HUVEC [7] = experiment: Antiangiogenic activity in HUVEC assessed as inhibition of VEGF-induced tube formation by optical microscopy; assay type: functional, cell-based; conditions: Homo sapiens
Outline: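 Serum-starved HUVECs on Matrigel, VEGF-stimulated with or without compound. Connected cells counted in random fields at 100× and divided by total cells in the same field. Basal tube formation in serum-free medium normalized to 100%. Mean ± SE of three independent experiments.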

HUVEC [8] = experiment: Antiangiogenic activity in HUVEC assessed as inhibition of VEGF-induced invasion by Transwell chyamber system; assay type: functional, cell-based; conditions: Homo sapiens
Outline: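 HUVECs serum-starved, then stimulated with VEGF with or without compound. Invasion measured in Transwell chambers with 8.0 μm pore polycarbonate filter inserts; invaded cells counted by light microscope at 100×. Basal invasiveness of HUVECs in serum-free medium normalized to 100%. Mean ± SE of three independent experiments.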

HepG2 [9] = experiment: Inhibition of hypoxia-induced VEGF expression in human HepG2 cells at 1 to 5 uM for 30 mins followed by 1%O2 for 16 hrs by ELISA; assay type: functional, cell-based
Outline: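 HepG2 cells pretreated with compound for 30 min, then exposed to 1% O₂ for 16 h. VEGF protein in culture supernatant measured by VEGF-specific ELISA. Mean ± SE of three independent experiments.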

HepG2 [10] = experiment: Cytotoxicity against human HepG2 cells assessed as effect on cell viability at 1 to 20 uM after 72 hrs by MTT assay; assay type: cell-based; conditions: hepg2, 72 h
[11] = biological target: T2, Cytochrome b-c1 complex subunit 7 (Homo sapiens); experiment: Binding affinity to UQCRB in human HepG2 cells assessed as inhibition of hypoxia-induced mitochondrial ROS generation under 1%O2 for 10 mins after 30 mins by MitoSOX Red fluorescence assay; assay type: cell-based
Outline: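 HepG2 cells pretreated with compound for 30 min, then held at 1% O₂ for 10 min. Loaded with MitoSOX Red (5 μM) for 10 min, lysed and centrifuged. Fluorescence of protein-normalized supernatant read at ex 510 / em 580 nm. Mean ± SE of three independent experiments.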

Chorioallantoic membrane [12] = experiment: Toxicity in chicken chorioallantoic membrane assessed as induction of rupture of pre-existing vessels; assay type: cell membranes, Gallus gallus; conditions: in vivo
HUVEC [13] = experiment: Toxicity in HUVEC assessed as reduction in cell viability by trypan blue staining method; assay type: cell-based; conditions: human
Outline: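 HUVECs tested by trypan blue staining, run in parallel with the VEGF-stimulated invasion and tube formation assays at the same concentrations.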

[14] = biological target: T2, Cytochrome b-c1 complex subunit 7 (Homo sapiens); experiment: Displacement of biotin-labeled terpestacin from UQCRB (unknown origin) by surface plasmon resonance; conditions: concentration not given here
Outline: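 Biotin (control) and biotinylated terpestacin immobilized on a streptavidin sensor chip. Competitor (25 μM) incubated with purified UQCRB (25 μM) in pH 7.4 buffer (10 mM HEPES, 150 mM NaCl, 3 mM EDTA). Complexes injected at 30 μL/min; chip regenerated with 50 mM NaOH. Binding taken as resonance on biotinylated terpestacin minus resonance on biotin.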

U-87MG ATCC [15] = experiment: Antitumor activity against human U87MG cells implanted into Balb C mouse assessed as CD31 expression in tumor at 20 mg/kg, ip every other day measured on day 18 by immunohistochemical staining; assay type: functional, organism-based; design: dose 20 mg/kg
Outline: (§3)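 Paraffin tumor sections (4 μm) incubated overnight at 4 °C with anti-CD31, anti-HIF-1α or anti-VEGF antibodies. Then FITC- or Alexa-conjugated secondary antibodies for 45 min at room temperature, with DAPI counterstain.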

U-87MG ATCC [16] = experiment: Antitumor activity against human U87MG cells implanted into Balb C mouse assessed as decrease in microvessel density at 20 mg/kg, ip every other day measured on day 18; assay type: functional, organism-based; design: dose 20 mg/kg
U-87MG ATCC [17] = experiment: Antitumor activity against human U87MG cells implanted into Balb C mouse assessed as VEGF expression in tumor at 20 mg/kg, ip every other day measured on day 18 by immunohistochemical staining; assay type: functional, organism-based; design: dose 20 mg/kg; outline: as §3
U-87MG ATCC [18] = experiment: Antitumor activity against human U87MG cells implanted into Balb C mouse assessed as inhibition of tumor growth at 20 mg/kg, ip every other day measured on day 18; assay type: functional, organism-based; design: dose 20 mg/kg; outline: as §2
U-87MG ATCC [19] = experiment: Antitumor activity against human U87MG cells implanted into Balb C mouse assessed as HIF1alpha expression in tumor at 20 mg/kg, ip every other day measured on day 18 by immunohistochemical staining; assay type: functional, organism-based; design: dose 20 mg/kg; outline: as §3

solubility thermodynamic [1]: 108 µg/mL
solubility thermodynamic [2]: > 500 µg/mL
IC50 [3]: 5 µM
SMILES: O=S(=O)(Nc1ccc([O-])cc1)c1ccc(-c2ccccc2)cc1.[K+]
Activity (Mus musculus): Non-toxic
IC50 [4]: 12.5 µM

IC50 [3]: > 20 µM
SMILES: O=S(=O)(Nc1ccc(O)cc1)c1ccc2ccccc2c1

IC50 [3]: > 20 µM
SMILES: O=S(=O)(Nc1ccc(O)cc1)c1cccc2cccnc12

IC50 [3]: > 20 µM
SMILES: O=S(=O)(Nc1ccc(O)c2ccccc12)c1ccc(-c2ccccc2)cc1

IC50 [3]: > 20 µM
SMILES: O=S(=O)(Nc1cccc2ccc(O)cc12)c1ccc(-c2ccccc2)cc1

IC50 [3]: > 20 µM
SMILES: CC(C)(C)c1ccc(S(=O)(=O)Nc2ccc(O)c3ccccc23)cc1

IC50 [3]: 8 µM
SMILES: CC(C)(C)c1ccc(S(=O)(=O)Nc2cccc(O)c2)cc1

IC50 [3]: > 20 µM
SMILES: Cc1ccc(S(=O)(=O)Nc2ccc(O)cc2)cc1

IC50 [3]: 8 µM
SMILES: CC(C)(C)c1ccc(S(=O)(=O)Nc2ccccc2O)cc1

solubility thermodynamic [1]: 26.7 µg/mL (≈ 87.6 µM)
inhibition [6]: Active
IC50 [3]: 5 µM
inhibition [11]: Dose-dependent effect
inhibition [14]: 40%
SMILES: CC(C)(C)c1ccc(S(=O)(=O)Nc2ccc(O)cc2)cc1
inhibition (Chorioallantoic membrane [5]): 65%
inhibition (HUVEC [7]): Dose-dependent effect
inhibition (HUVEC [8]): Dose-dependent effect
inhibition (HepG2 [9]): Active
Activity (HepG2 [10]): Non-toxic
Activity (Chorioallantoic membrane [12]): Non-toxic
Activity (HUVEC [13]): Non-toxic

solubility thermodynamic [1]: 7.26 µg/mL (≈ 19.3 µM)
IC50 [3]: 20 µM
SMILES: O=S(=O)(Nc1ccc(O)c2ncccc12)c1ccc(-c2ccccc2)cc1

IC50 [3]: > 20 µM
SMILES: O=C(O)c1cc(NS(=O)(=O)c2ccc(-c3ccccc3)cc2)ccc1O

inhibition [6]: Active
inhibition [11]: Dose-dependent effect
inhibition [14]: 40%
SMILES: O=S(=O)(Nc1ccc(O)cc1)c1ccc(-c2ccccc2)cc1 [listing 1 of 2 here]
inhibition (U-87MG ATCC [15]): Active
inhibition (Chorioallantoic membrane [5]): 69%
inhibition (U-87MG ATCC [16]): Active
inhibition (HUVEC [7]): Dose-dependent effect
inhibition (U-87MG ATCC [17]): Active
inhibition (HUVEC [8]): Dose-dependent effect
inhibition (U-87MG ATCC [18]): Active
inhibition (HepG2 [9]): Active
inhibition (U-87MG ATCC [19]): Active

solubility thermodynamic [1]: < 2.06 µg/mL
solubility thermodynamic [2]: < 2.06 µg/mL
IC50 [3]: 2.5 µM
SMILES: O=S(=O)(Nc1ccc(O)cc1)c1ccc(-c2ccccc2)cc1 [listing 2 of 2 here]
Activity (HepG2 [10]): Non-toxic
Activity (Chorioallantoic membrane [12]): Non-toxic
Activity (HUVEC [13]): Non-toxic

SMILES: CC1=C(/C=C/C(C)=C/C=C/C(C)=C/C(=O)O)C(C)(C)CCC1
inhibition (Chorioallantoic membrane [5]): 67%

solubility thermodynamic [1]: 12.8 µg/mL (≈ 36 µM)
IC50 [3]: 20 µM
SMILES: CC(C)(C)c1ccc(S(=O)(=O)Nc2ccc(O)c3ncccc23)cc1

IC50 [3]: > 20 µM
SMILES: O=S(=O)(Nc1ccc(O)c(Cl)c1)c1ccc(-c2ccccc2)cc1

IC50 [3]: > 20 µM
SMILES: O=S(=O)(Nc1ccc(O)c(F)c1)c1ccc(-c2ccccc2)cc1

IC50 [3]: > 20 µM
SMILES: CCc1ccc(S(=O)(=O)Nc2ccc(O)cc2)cc1

IC50 [3]: > 20 µM
SMILES: O=S(=O)(Nc1cccc2c(O)cccc12)c1ccc(-c2ccccc2)cc1
